Experiment [1] deals with T1, Monoglyceride lipase (Homo sapiens), Q99685 [C208A,C242A].
T1 sequence (whole entry): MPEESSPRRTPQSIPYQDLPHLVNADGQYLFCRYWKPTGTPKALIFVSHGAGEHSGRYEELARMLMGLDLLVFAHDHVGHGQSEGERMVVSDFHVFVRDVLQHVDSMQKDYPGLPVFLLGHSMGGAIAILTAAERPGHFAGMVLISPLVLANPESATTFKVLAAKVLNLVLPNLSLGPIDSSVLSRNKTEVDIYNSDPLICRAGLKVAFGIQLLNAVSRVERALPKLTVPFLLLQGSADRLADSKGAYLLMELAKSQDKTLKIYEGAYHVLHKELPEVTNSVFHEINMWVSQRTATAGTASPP
In words: Inhibition of human MAGL C208A/C242A mutant expressed in Escherichia coli. The gist of the method:
(§1)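 Homogenates of E. coli expressing wild-type or C201A, C208A, C242A or C208A/C242A mutant MAGL used as enzyme source in the [3H]-2-OG hydrolysis assay; n = 3 in duplicate.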

The test system of experiment [2] is T2, Monoglyceride lipase (Homo sapiens), Q99685 [C201A].
T2 sequence (whole entry): T1 sequence (whole entry) with C201A, A208C, A242C
The experiment can be described thus: Inhibition of human MAGL C201A mutant expressed in Escherichia coli. The gist of the method:
as §1

In experiment [3] the test system is T3, Monoglyceride lipase (Homo sapiens), Q99685 [C242A].
T3 sequence (whole entry): T1 sequence (whole entry) with A208C
In words: Inhibition of human MAGL C242A mutant expressed in Escherichia coli. The gist of the method:
as §1

The target in experiment [4] is T4, Monoglyceride lipase (Mus musculus) (UniProt O35678).
T4 sequence (whole entry): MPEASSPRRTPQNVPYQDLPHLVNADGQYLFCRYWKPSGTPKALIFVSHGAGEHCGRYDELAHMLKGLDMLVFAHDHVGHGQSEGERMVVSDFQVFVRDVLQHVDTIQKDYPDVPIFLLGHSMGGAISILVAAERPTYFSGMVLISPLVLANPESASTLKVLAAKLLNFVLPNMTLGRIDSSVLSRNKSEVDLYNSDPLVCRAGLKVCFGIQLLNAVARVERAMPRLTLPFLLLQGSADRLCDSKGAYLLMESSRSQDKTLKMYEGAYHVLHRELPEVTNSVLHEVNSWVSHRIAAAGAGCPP
The experiment can be described thus: Inhibition of MAGL in mouse B16 cells assessed as increase in 2-arachidonoylglycerol level at 10 uM after 8 hrs by isotope dilution HPLC-MS method. In kind it is cell-based. The gist of the method: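 Murine B16 melanoma cells (MEMα, 10% FBS, 37 °C, 5% CO2), 5 × 10^6 cells/condition seeded 12 h, then exposed 8 h to 10 μM inhibitor or 0.1% DMSO in 1% FBS medium; cells plus medium extracted with chloroform–methanol with d5-2-AG, silica SPE cleanup, 2-AG quantified by APCI-positive HPLC–MS isotope dilution, normalized to vehicle.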

The target of experiment [5] is T5, Monoglyceride lipase (Homo sapiens) (UniProt Q99685).
T5 sequence (whole entry): T1 sequence (whole entry) with A208C, A242C
In words: Inhibition of MAGL at 10^-8.5 M after 30 mins by liquid scintillation counter. The gist of the method: (§2)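 Pure MAGL (105 ng, 20 μL) incubated 30 min at room temperature with inhibitor at 10−3 to 10−6 M or DMSO, then diluted 300-fold in Tris pH 8.0; after 15 min, aliquot assayed with [3H]-2-OG by standard protocol; same nominal post-dilution concentrations also assayed directly; percent of control, one-way ANOVA with Dunnett's test.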

Experiment [6] has as its target T5, Monoglyceride lipase (Homo sapiens). In words: Inhibition of MAGL at 10^-4.5 to 10^-5 M after 30 mins by liquid scintillation counter in presence of DTT. The gist of the method:
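Purified MAGL (3 ng; Tris pH 8.0, 50 mM, 0.1% BSA) preincubated 10 min at room temperature with inhibitor at 10−4.5 and 10−5 M or DMSO; DTT (10−2 M) then added, 15 min at 37 °C, before [3H]-2-OG hydrolysis assay as standard; activity normalized to respective control, n analysed by one-way ANOVA with Bonferroni test.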

The species entered for experiment [7] is Homo sapiens. In words: Selectivity ratio of IC50 for human recombinant FAAH to IC50 for human recombinant MAGL.
For experiment [8], the system named is T1, Monoglyceride lipase (Homo sapiens), Q99685 [C208A,C242A]. The experiment can be described thus: Inhibition of human MAGL C208A/C242A mutant expressed in Escherichia coli in presence of DTT.
Experiment [9] relates to T6, Monoglyceride lipase (Homo sapiens), Q99685 [C208A].
T6 sequence (whole entry): T1 sequence (whole entry) with A242C
In words: Inhibition of human MAGL C208A mutant expressed in Escherichia coli. In short, it runs like this: as §1

Experiment [10] addresses T5, Monoglyceride lipase (Homo sapiens). In words: Irreversible inhibition of MAGL at 10^-8.5 M measured after 300 times dilution. The gist of the method: as §2

The structures appear in SMILES notation. Changes are numbered by the printed parent chain. Activity calls are given as the source filed them. The calls are words filed in the database; no cut-off is given here.

With `CC(C)(C)c1ccc(CN2CCN(C(=S)Sc3ccc([N+](=O)[O-])cc3[N+](=O)[O-])CC2)cc1`, the inhibition result in experiment [1], in [3], in experiment [5], in experiment [6] and in [9] was “inactive” throughout. Further, the inhibition entry in experiment [2], in [4], in [8] and in experiment [10] was “Active” in each case. Also, the Ratio IC50 in [7] is 11.

Source of the values: ChEMBL document CHEMBL2157991, “Synthesis and pharmacological evaluation of 2,4-dinitroaryldithiocarbamate derivatives as novel monoacylglycerol lipase inhibitors” (J Med Chem, 2012).
